One experiment concerns the target Glucagon receptor (Homo sapiens, UniProt P47871). Put plainly: Agonist activity at human glucagon receptor expressed in HEK293 cells assessed as induction of cAMP accumulation incubated for 30 mins by HTRF assay. Format: functional, cell-based. (In general: Cyclic AMP is a second messenger, typically raised through Gs and lowered through Gi signalling.)
Experiment [1] deals with Glucagon-like peptide 1 receptor (Homo sapiens, UniProt P43220). Put plainly: Agonist activity at human GLP-1 receptor expressed in HEK293 cells assessed as induction of cAMP accumulation incubated for 30 mins by HTRF assay. The format is functional, cell-based. In short, it runs like this:
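HEK-293 cells stably expressing human receptor, grown in DMEM/10% FBS, frozen, thawed and washed in HBSS/20 mM HEPES/0.1% HSA; resuspended with 2 mM IBMX. 5000 cells/well incubated with peptide 30 min at room temperature; cAMP by HTRF kit, 1 h with reagents in lysis buffer, 665/620 nm fluorescence ratio.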

Residues, ends and D or L forms follow the SMILES beside them.

Sequence of Glucagon receptor (P47871 whole entry): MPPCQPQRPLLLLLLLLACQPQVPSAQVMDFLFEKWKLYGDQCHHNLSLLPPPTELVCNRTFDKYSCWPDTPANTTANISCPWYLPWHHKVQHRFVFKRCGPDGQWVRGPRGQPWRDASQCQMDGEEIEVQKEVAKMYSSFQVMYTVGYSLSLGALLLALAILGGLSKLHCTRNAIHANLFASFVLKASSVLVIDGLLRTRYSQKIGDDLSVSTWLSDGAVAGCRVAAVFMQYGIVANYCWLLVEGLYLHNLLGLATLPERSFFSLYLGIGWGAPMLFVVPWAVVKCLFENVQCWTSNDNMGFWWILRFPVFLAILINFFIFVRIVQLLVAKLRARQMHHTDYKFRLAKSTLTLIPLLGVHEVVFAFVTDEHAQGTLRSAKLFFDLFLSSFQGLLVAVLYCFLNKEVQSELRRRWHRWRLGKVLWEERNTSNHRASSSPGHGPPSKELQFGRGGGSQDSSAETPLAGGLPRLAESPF
Sequence of Glucagon-like peptide 1 receptor (P43220 whole entry): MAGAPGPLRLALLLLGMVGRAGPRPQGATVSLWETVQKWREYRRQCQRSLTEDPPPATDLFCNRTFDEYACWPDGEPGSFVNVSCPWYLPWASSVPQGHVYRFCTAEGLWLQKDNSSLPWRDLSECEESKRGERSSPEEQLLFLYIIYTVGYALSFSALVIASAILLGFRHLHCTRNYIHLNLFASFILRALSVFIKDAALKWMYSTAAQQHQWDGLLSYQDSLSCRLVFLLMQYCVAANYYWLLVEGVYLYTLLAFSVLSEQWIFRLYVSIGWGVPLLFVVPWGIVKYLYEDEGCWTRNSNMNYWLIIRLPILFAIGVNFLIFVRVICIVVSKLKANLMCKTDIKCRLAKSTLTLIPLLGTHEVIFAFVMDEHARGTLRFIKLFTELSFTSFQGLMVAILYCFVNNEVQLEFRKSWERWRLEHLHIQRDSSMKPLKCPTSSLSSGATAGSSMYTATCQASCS

Regarding `CC[C@H](C)[C@H](NC(=O)[C@H](Cc1ccccc1)NC(=O)[C@H](CC(=O)O)NC(=O)[C@H](CCC(N)=O)NC(=O)[C@H](C)NC(=O)[C@H](CCCNC(=N)N)NC(=O)[C@H](CCCNC(=N)N)NC(=O)[C@H](CO)NC(=O)[C@H](CC(=O)O)NC(=O)[C@H](CCSC)NC(=O)[C@H](CCC(N)=O)NC(=O)[C@H](CCCCN)NC(=O)[C@H](CO)NC(=O)[C@H](CC(C)C)NC(=O)[C@H](CC(=O)O)NC(=O)[C@H](CO)NC(=O)[C@@H](NC(=O)[C@H](Cc1ccccc1)NC(=O)[C@@H](NC(=O)CNC(=O)[C@H](CCC(N)=O)NC(=O)[C@H](CO)NC(=O)[C@@H](N)Cc1cnc[nH]1)[C@@H](C)O)[C@@H](C)O)C(=O)N[C@@H](CCC(=O)O)C(=O)N[C@@H](Cc1c[nH]c2ccccc12)C(=O)N[C@@H](CC(C)C)C(=O)N[C@@H](CCCCN)C(=O)N[C@@H](CC(N)=O)C(=O)NCC(=O)NCC(=O)N1CCC[C@H]1C(=O)N[C@@H](CO)C(=O)N[C@@H](CO)C(=O)NCC(=O)N[C@@H](C)C(=O)N1CCC[C@H]1C(=O)N1CCC[C@H]1C(=O)N1CCC[C@H]1C(=O)N[C@@H](CO)C(N)=O`, the results for the concentration giving a half-maximal response (EC50) (at Glucagon receptor; in experiment [1]) were 28.6 pM and 18.3 pM, respectively.

Regarding `CC[C@H](C)[C@H](NC(=O)[C@H](Cc1ccccc1)NC(=O)[C@H](CC(=O)O)NC(=O)[C@H](CCC(N)=O)NC(=O)[C@H](C)NC(=O)[C@H](CCCNC(=N)N)NC(=O)[C@H](CCCNC(=N)N)NC(=O)[C@H](CO)NC(=O)[C@H](CC(=O)O)NC(=O)[C@H](CCSC)NC(=O)[C@H](CCC(N)=O)NC(=O)[C@H](CCCCN)NC(=O)[C@H](CO)NC(=O)[C@H](CC(C)C)NC(=O)[C@H](CC(=O)O)NC(=O)[C@H](CO)NC(=O)[C@@H](NC(=O)[C@H](Cc1ccccc1)NC(=O)[C@@H](NC(=O)CNC(=O)[C@H](CCC(N)=O)NC(=O)[C@@H](CO)NC(=O)[C@@H](N)Cc1cnc[nH]1)[C@@H](C)O)[C@@H](C)O)C(=O)N[C@@H](CCC(=O)O)C(=O)N[C@@H](Cc1c[nH]c2ccccc12)C(=O)N[C@@H](CC(C)C)C(=O)N[C@@H](CCCCN)C(=O)N[C@@H](CC(N)=O)C(=O)NCC(=O)NCC(=O)N1CCC[C@H]1C(=O)N[C@@H](CO)C(=O)N[C@@H](CO)C(=O)NCC(=O)N[C@@H](C)C(=O)N1CCC[C@H]1C(=O)N1CCC[C@H]1C(=O)N1CCC[C@H]1C(=O)N[C@@H](CO)C(N)=O`, the EC50 – broadly, the midpoint of the concentration-response curve – on Glucagon receptor turned out to be 122 pM; in experiment [1] it was 75.4 pM.

Regarding `CC[C@H](C)[C@H](NC(=O)[C@H](Cc1ccccc1)NC(=O)[C@H](CC(=O)O)NC(=O)[C@H](CCC(N)=O)NC(=O)[C@H](C)NC(=O)[C@]1(C)CCC/C=C/CCC[C@](C)(NC(=O)[C@H](CCC(N)=O)NC(=O)[C@H](CCCCN)NC(=O)[C@H](CO)NC(=O)[C@H](CC(C)C)NC(=O)[C@H](CC(=O)O)NC(=O)[C@H](CO)NC(=O)[C@@H](NC(=O)[C@H](Cc2ccccc2)NC(=O)[C@@H](NC(=O)CNC(=O)[C@H](CCC(N)=O)NC(=O)[C@H](CO)NC(=O)[C@@H](N)Cc2cnc[nH]2)[C@@H](C)O)[C@@H](C)O)C(=O)N[C@@H](CC(=O)O)C(=O)N[C@@H](CO)C(=O)N[C@@H](CCCNC(=N)N)C(=O)N1)C(=O)N[C@@H](CCC(=O)O)C(=O)N[C@@H](Cc1c[nH]c2ccccc12)C(=O)N[C@@H](CC(C)C)C(=O)N[C@@H](CCCCN)C(=O)N[C@@H](CC(N)=O)C(=O)NCC(=O)NCC(=O)N1CCC[C@H]1C(=O)N[C@@H](CO)C(=O)N[C@@H](CO)C(=O)NCC(=O)N[C@@H](C)C(=O)N1CCC[C@H]1C(=O)N1CCC[C@H]1C(=O)N1CCC[C@H]1C(=O)N[C@@H](CO)C(N)=O`, the EC50 turned out to be 369 pM on Glucagon receptor and 0.4 pM in experiment [1].

For the compound `CC[C@H](C)[C@H](NC(=O)[C@H](Cc1ccccc1)NC(=O)[C@H](CC(=O)O)NC(=O)[C@H](CCC(N)=O)NC(=O)[C@H](C)NC(=O)[C@]1(C)CCC/C=C\CCC[C@](C)(NC(=O)[C@H](CCC(N)=O)NC(=O)[C@H](CCCCN)NC(=O)[C@H](CO)NC(=O)[C@H](CC(C)C)NC(=O)[C@H](CC(=O)O)NC(=O)[C@H](CO)NC(=O)[C@@H](NC(=O)[C@H](Cc2ccccc2)NC(=O)[C@@H](NC(=O)CNC(=O)[C@H](CCC(N)=O)NC(=O)[C@@H](CO)NC(=O)[C@@H](N)Cc2cnc[nH]2)[C@@H](C)O)[C@@H](C)O)C(=O)N[C@@H](CC(=O)O)C(=O)N[C@@H](CO)C(=O)N[C@@H](CCCNC(=N)N)C(=O)N1)C(=O)N[C@@H](CCC(=O)O)C(=O)N[C@@H](Cc1c[nH]c2ccccc12)C(=O)N[C@@H](CC(C)C)C(=O)N[C@@H](CCCCN)C(=O)N[C@@H](CC(N)=O)C(=O)NCC(=O)NCC(=O)N1CCC[C@H]1C(=O)N[C@@H](CO)C(=O)N[C@@H](CO)C(=O)NCC(=O)N[C@@H](C)C(=O)N1CCC[C@H]1C(=O)N1CCC[C@H]1C(=O)N1CCC[C@H]1C(=O)N[C@@H](CO)C(N)=O`, the values for the EC50 (on Glucagon receptor; in experiment [1]) were 8430 pM and 1.2 pM, respectively.

As for `CC[C@H](C)[C@H](NC(=O)[C@H](Cc1ccccc1)NC(=O)[C@H](CC(=O)O)NC(=O)[C@H](CCC(N)=O)NC(=O)[C@H](C)NC(=O)[C@H](CCCNC(=N)N)NC(=O)[C@H](CCCNC(=N)N)NC(=O)[C@H](CO)NC(=O)[C@H](CC(=O)O)NC(=O)[C@H](CCSC)NC(=O)[C@H](CCC(N)=O)NC(=O)[C@H](CCCCN)NC(=O)[C@H](CO)NC(=O)[C@H](CC(C)C)NC(=O)[C@H](CC(=O)O)NC(=O)[C@H](CO)NC(=O)[C@@H](NC(=O)[C@H](Cc1ccccc1)NC(=O)[C@@H](NC(=O)CNC(=O)[C@H](CCC(N)=O)NC(=O)[C@@H](CO)NC(=O)[C@@H](N)Cc1cnc[nH]1)[C@@H](C)O)[C@@H](C)O)C(=O)N[C@@H](CCC(=O)O)C(=O)N[C@@H](Cc1c[nH]c2ccccc12)C(=O)N[C@@H](CC(C)C)C(=O)N[C@@H](CCCCN)C(=O)N[C@H]1CCCCNC(=O)CC[C@@H](C(=O)NCC(=O)N[C@@H](C)C(=O)N2CCC[C@H]2C(=O)N2CCC[C@H]2C(=O)N2CCC[C@H]2C(=O)N[C@@H](CO)C(N)=O)NC(=O)[C@H](CO)NC(=O)[C@@H]2CCCN2C(=O)CNC(=O)CNC1=O`, the EC50 at Glucagon receptor was determined as 59.6 pM; in experiment [1] it was 8.13 pM.

In the case of `CC[C@H](C)[C@H](NC(=O)[C@H](Cc1ccccc1)NC(=O)[C@H](CC(=O)O)NC(=O)[C@H](CCC(N)=O)NC(=O)[C@H](C)NC(=O)[C@H](CCCNC(=N)N)NC(=O)[C@H](CCCNC(=N)N)NC(=O)[C@H](CO)NC(=O)[C@H](CC(=O)O)NC(=O)[C@]1(C)CCC/C=C\CCC[C@](C)(NC(=O)[C@H](CC(=O)O)NC(=O)[C@H](CO)NC(=O)[C@@H](NC(=O)[C@H](Cc2ccccc2)NC(=O)[C@@H](NC(=O)CNC(=O)[C@H](CCC(N)=O)NC(=O)[C@H](CO)NC(=O)[C@@H](N)Cc2cnc[nH]2)[C@@H](C)O)[C@@H](C)O)C(=O)N[C@@H](CO)C(=O)N[C@@H](CCCCN)C(=O)N[C@@H](CCC(N)=O)C(=O)N1)C(=O)N[C@@H](CCC(=O)O)C(=O)N[C@@H](Cc1c[nH]c2ccccc12)C(=O)N[C@@H](CC(C)C)C(=O)N[C@@H](CCCCN)C(=O)N[C@@H](CC(N)=O)C(=O)NCC(=O)NCC(=O)N1CCC[C@H]1C(=O)N[C@@H](CO)C(=O)N[C@@H](CO)C(=O)NCC(=O)N[C@@H](C)C(=O)N1CCC[C@H]1C(=O)N1CCC[C@H]1C(=O)N1CCC[C@H]1C(=O)N[C@@H](CO)C(N)=O`, the 50% effective concentration (EC50) at Glucagon receptor came to 2.3 pM; in experiment [1] it was 7.4 pM.

Consider `CC[C@H](C)[C@@H]1NC(=O)[C@H](Cc2ccccc2)NC(=O)[C@@H](NC(=O)[C@H](CCC(N)=O)NC(=O)[C@H](C)NC(=O)[C@H](CCCNC(=N)N)NC(=O)[C@H](CCCNC(=N)N)NC(=O)[C@H](CO)NC(=O)[C@H](CC(=O)O)NC(=O)[C@H](CCSC)NC(=O)[C@H](CCC(N)=O)NC(=O)[C@H](CCCCN)NC(=O)[C@H](CO)NC(=O)[C@H](CC(C)C)NC(=O)[C@H](CC(=O)O)NC(=O)[C@H](CO)NC(=O)[C@@H](NC(=O)[C@H](Cc2ccccc2)NC(=O)[C@@H](NC(=O)CNC(=O)[C@H](CCC(N)=O)NC(=O)[C@H](CO)NC(=O)[C@@H](N)Cc2cnc[nH]2)[C@@H](C)O)[C@@H](C)O)CSCc2cccc(c2)CSC[C@@H](C(=O)N2CCC[C@H]2C(=O)N2CCC[C@H]2C(=O)N2CCC[C@H]2C(=O)N[C@@H](CO)C(N)=O)NC(=O)CNC(=O)[C@H](CO)NC(=O)[C@H](CO)NC(=O)[C@@H]2CCCN2C(=O)CNC(=O)CNC(=O)[C@H](CC(N)=O)NC(=O)[C@H](CCCCN)NC(=O)[C@H](CC(C)C)NC(=O)[C@H](Cc2c[nH]c3ccccc23)NC(=O)[C@H](CCC(=O)O)NC1=O` (HELM PEPTIDE1{H.S.Q.G.T.F.T.S.D.L.S.K.Q.M.D.S.R.R.A.Q.C.F.I.E.W.L.K.N.G.G.P.S.S.G.C.P.P.P.S.[am]}|CHEM1{[c1cc(C[*:1])cc(C[*:2])c1]}$PEPTIDE1,CHEM1,21:R3-1:R1|PEPTIDE1,CHEM1,35:R3-1:R2$$$V2.0), for which the EC50 in experiment [1] is 24.9 pM.

As to `CC[C@H](C)[C@H](NC(=O)[C@H](Cc1ccccc1)NC(=O)[C@H](CC(=O)O)NC(=O)[C@H](CCC(N)=O)NC(=O)[C@H](C)NC(=O)[C@H](CCCNC(=N)N)NC(=O)[C@H](CCCNC(=N)N)NC(=O)[C@H](CO)NC(=O)[C@H](CC(=O)O)NC(=O)[C@@H]1CCC(=O)NCCCC[C@H](NC(=O)[C@H](CC(=O)O)NC(=O)[C@H](CO)NC(=O)[C@@H](NC(=O)[C@H](Cc2ccccc2)NC(=O)[C@@H](NC(=O)CNC(=O)[C@H](CCC(N)=O)NC(=O)[C@H](CO)NC(=O)[C@@H](N)Cc2cnc[nH]2)[C@@H](C)O)[C@@H](C)O)C(=O)N[C@@H](CO)C(=O)N[C@@H](CCCCN)C(=O)N[C@@H](CCC(N)=O)C(=O)N1)C(=O)N[C@@H](CCC(=O)O)C(=O)N[C@@H](Cc1c[nH]c2ccccc12)C(=O)N[C@@H](CC(C)C)C(=O)N[C@@H](CCCCN)C(=O)N[C@@H](CC(N)=O)C(=O)NCC(=O)NCC(=O)N1CCC[C@H]1C(=O)N[C@@H](CO)C(=O)N[C@@H](CO)C(=O)NCC(=O)N[C@@H](C)C(=O)N1CCC[C@H]1C(=O)N1CCC[C@H]1C(=O)N1CCC[C@H]1C(=O)N[C@@H](CO)C(N)=O` (HELM PEPTIDE1{H.S.Q.G.T.F.T.S.D.K.S.K.Q.E.D.S.R.R.A.Q.D.F.I.E.W.L.K.N.G.G.P.S.S.G.A.P.P.P.S.[am]}$PEPTIDE1,PEPTIDE1,10:R3-14:R3$$$V2.0), in experiment [1], the EC50 is 47.5 pM.
